pIC50: −log10 of the molar value.
What was measured:
[1] = target: T1, 5-hydroxytryptamine receptor 1A (Rattus norvegicus) (UniProt P19327); experiment: Compound at 10E-5 M was tested in vitro for the inhibition of radioligand [3H]8-OH-DPAT binding to 5-hydroxytryptamine 1A receptor in rat hippocampal membrane; assay type: cell membranes; details: Hippocampus
T1 sequence (whole entry): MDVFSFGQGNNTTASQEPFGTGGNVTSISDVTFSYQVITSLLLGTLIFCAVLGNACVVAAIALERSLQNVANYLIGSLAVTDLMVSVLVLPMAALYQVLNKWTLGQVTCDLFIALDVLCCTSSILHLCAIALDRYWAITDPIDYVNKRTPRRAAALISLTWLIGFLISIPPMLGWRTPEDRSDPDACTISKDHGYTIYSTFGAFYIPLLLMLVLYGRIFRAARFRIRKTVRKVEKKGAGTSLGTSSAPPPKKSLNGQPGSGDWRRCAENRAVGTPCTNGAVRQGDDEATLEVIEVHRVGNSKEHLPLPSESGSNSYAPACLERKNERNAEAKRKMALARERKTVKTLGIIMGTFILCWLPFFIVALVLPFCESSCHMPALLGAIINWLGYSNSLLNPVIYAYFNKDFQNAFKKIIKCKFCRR

[2] = target: Adrenergic receptor alpha-1 (Rattus norvegicus) (UniProt P15823+P23944+P43140); experiment: Compound at 10E-5 M was tested in vitro for the inhibition of radioligand [3H]-prazosin binding to Alpha-1 adrenergic receptor in rat cortical membrane; assay type: cell membranes
[3] = target: T2, Adrenergic receptor alpha-1 (Rattus norvegicus, UniProt P15823+P23944+P43140); experiment: In vitro inhibitory concentration against radioligand [3H]prazosin binding to alpha-1 adrenergic receptor in rat cortical membrane.; assay type: cell membranes
T2 sequence (P15823 whole entry): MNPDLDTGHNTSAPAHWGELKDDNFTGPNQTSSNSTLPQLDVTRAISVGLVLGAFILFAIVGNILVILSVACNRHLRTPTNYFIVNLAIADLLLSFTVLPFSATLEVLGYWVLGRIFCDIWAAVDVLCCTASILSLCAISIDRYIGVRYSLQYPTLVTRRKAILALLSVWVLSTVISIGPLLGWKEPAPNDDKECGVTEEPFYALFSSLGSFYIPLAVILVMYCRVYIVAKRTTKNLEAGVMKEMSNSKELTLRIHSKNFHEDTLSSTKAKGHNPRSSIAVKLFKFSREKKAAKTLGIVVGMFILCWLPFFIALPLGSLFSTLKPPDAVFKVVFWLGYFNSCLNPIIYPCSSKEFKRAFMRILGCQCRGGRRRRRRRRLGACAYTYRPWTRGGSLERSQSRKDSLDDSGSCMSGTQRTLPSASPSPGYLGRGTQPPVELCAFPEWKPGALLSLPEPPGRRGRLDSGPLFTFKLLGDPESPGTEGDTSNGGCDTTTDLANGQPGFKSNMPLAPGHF
T2 sequence (P23944 whole entry): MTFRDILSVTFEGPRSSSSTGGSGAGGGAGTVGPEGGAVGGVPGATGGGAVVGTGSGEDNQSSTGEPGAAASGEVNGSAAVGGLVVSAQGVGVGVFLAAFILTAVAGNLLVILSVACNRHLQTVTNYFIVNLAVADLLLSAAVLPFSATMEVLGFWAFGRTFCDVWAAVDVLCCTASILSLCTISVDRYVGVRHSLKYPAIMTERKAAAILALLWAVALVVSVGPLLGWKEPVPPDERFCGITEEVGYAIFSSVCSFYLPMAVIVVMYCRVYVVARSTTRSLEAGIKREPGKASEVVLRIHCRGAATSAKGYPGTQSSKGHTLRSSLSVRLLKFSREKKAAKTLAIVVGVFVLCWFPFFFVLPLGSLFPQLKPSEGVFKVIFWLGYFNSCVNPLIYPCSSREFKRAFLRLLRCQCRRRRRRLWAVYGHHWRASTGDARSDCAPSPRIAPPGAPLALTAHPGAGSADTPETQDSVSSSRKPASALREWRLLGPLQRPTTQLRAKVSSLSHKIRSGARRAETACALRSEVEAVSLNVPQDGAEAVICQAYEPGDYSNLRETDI
T2 sequence (P43140 whole entry): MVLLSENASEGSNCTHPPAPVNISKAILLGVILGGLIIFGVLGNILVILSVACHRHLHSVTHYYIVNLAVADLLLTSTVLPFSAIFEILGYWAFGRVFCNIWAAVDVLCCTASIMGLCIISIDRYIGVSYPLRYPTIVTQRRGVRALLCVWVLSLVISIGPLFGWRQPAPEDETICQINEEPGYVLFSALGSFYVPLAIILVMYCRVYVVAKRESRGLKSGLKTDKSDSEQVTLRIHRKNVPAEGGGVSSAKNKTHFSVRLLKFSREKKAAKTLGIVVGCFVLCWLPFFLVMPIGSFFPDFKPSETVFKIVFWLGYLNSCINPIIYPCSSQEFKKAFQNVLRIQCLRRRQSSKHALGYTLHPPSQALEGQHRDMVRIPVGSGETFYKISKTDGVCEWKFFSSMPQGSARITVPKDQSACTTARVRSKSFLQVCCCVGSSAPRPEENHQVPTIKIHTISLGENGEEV
Outline: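 Male CRL:CD(SD)BR-COBS rats (~150 g) were decapitated. Cortex was homogenized in 50 mM Tris-HCl pH 7.4, spun at 50000g, given 10 min at 37 °C and washed. Incubation buffer had 0.1% ascorbic acid and 10 μM pargyline. GF/B filtration and scintillation counting; IC50 from dose-inhibition curves.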

[4] = target: T3, 5-hydroxytryptamine receptor 1A (Rattus norvegicus, UniProt P19327); experiment: In vitro inhibitory concentration against radioligand [3H]8-OH-DPAT binding to 5-hydroxytryptamine 1A receptor in rat hippocampal membrane.; assay type: cell membranes, Hippocampus
T3 sequence (P19327 whole entry): T1 sequence (whole entry)
Outline: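 Rat hippocampal membranes (male SD rats, ~150 g) were washed in 50 mM Tris-HCl pH 7.4, including 10 min at 37 °C. Incubation buffer contained 4 mM CaCl2 and 10 μM pargyline. Filtered onto GF/B and counted; 50% inhibitory concentration from fitted curves.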

[5] = target: Serotonin 1a (5-HT1a) receptor/Adrenergic receptor alpha-1 (Rattus norvegicus) (UniProt P15823+P23944+P43140+P19327); experiment: Selectivity for alpha-1-adrenergic receptor to that of 5-HT1A receptor.; assay type: protein assay
Outline: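 Ratio of IC50 at α1-adrenoceptors ([3H]prazosin, rat cortex) to IC50 at 5-HT1A receptors ([3H]-8-OH-DPAT, rat hippocampus). Each IC50 came from radioligand displacement curves.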

Row | SMILES | inhibition [1] [%] | inhibition [2] [%] | IC50 [3] [nM] | pIC50 [4] | Selectivity [5] | pIC50 [3]
1 | Cc1sc2nc(SCCCN3CCN(c4ccc(Cl)cc4)CC3)nc(O)c2c1C | < 50 | < 50 |  |  |  | 
2 | Cc1sc2nc(SCCCN3CCN(c4ccccc4)CC3)n(N)c(=O)c2c1C |  |  | 43 | 8.48 | 13 | 
3 | Cc1sc2nc(SCCCN3CCN(c4cccc5ccccc45)CC3)nc(O)c2c1C |  |  | 886 |  | 2.5 | 
4 | Cc1sc2nc(SCCCN3CCN(c4cccc(Cl)c4)CC3)nc(O)c2c1C |  |  | 299 | 6.01 | 0.3 | 
5 | COc1ccccc1N1CCN(CCCSc2nc(O)c3c4c(sc3n2)CCCC4)CC1 |  |  | 38 |  | 0.6 | 
6 | NCCc1c[nH]c2ccc(O)cc12 |  | < 50 |  |  |  | 
7 | Oc1nc(SCCCN2CCN(c3cccc4ccccc34)CC2)nc2sc(-c3ccccc3)cc12 |  |  | 2454 |  | 1 | 
8 | Cc1sc2nc(SCCCN3CCN(c4ncccn4)CC3)nc(O)c2c1C |  |  | 1098 |  | 5 | 
9 | O=c1[nH]c(SCCCN2CCN(c3ccccc3Cl)CC2)nc2sc3c(c12)CCCC3 |  |  |  | 6.03 |  | 
10 | COc1ccccc1N1CCN(CCCSc2nc3sc4c(c3c(=O)[nH]2)CCCC4)CC1 |  |  |  | 7.23 |  | 
11 | COc1ccccc1N1CCN(CCCSc2nc3sc4c(c3c(=O)n2C)CCCC4)CC1 |  |  | 64 | 8.15 | 9 | 
12 | COc1ccccc1N1CCN(CCCOc2nc(SC)nc3sc4c(c23)CCCC4)CC1 |  |  | 75 | 5.85 | 0.05 | 
13 | COc1ccccc1N1CCN(CCCSc2nc3sc(C)c(C)c3c(=O)n2Nc2ccccc2)CC1 |  |  | 32 | 6.30 | 0.06 | 
14 | COc1ccc(N2CCN(CCCSc3nc(O)c4c(C)c(C)sc4n3)CC2)cc1 | < 50 | < 50 |  |  |  | 
15 | O=c1[nH]c(SCCCN2CCN(c3cccc4ccccc34)CC2)nc2sc3c(c12)CCCC3 |  |  |  | 6.43 |  | 
16 | COc1ccccc1N1CCN(CCCSc2nc3sc4c(c3c(=O)n2N)CCCC4)CC1 |  |  | 39 | 8.89 | 30 | 
17 | COc1ccccc1N1CCN(CCc2nn3c(=O)c4c(C)c(C)sc4nc3s2)CC1 |  |  | 125 | 7.38 | 3 | 
18 | Cc1sc2nc(SCCCN3CCN(c4ncccn4)CC3)[nH]c(=O)c2c1C |  |  |  | 6.65 |  | 
19 | COc1ccccc1N1CCN(CCSc2nc(O)c3c4c(sc3n2)CCCC4)CC1 |  |  | 20 |  | 0.2 | 

Row | SMILES | inhibition [1] [%] | inhibition [2] [%] | IC50 [3] [nM] | pIC50 [4] | Selectivity [5] | pIC50 [3]
20 | COc1ccccc1N1CCN(CCSc2nc3sc4c(c3c(=O)[nH]2)CCCC4)CC1 |  |  |  | 7.01 |  | 
21 | Cc1sc2[nH]c(=S)n(N)c(=O)c2c1C | < 50 |  |  |  |  | < 5.00
22 | COc1ccccc1N1CCN(CCCSc2nc3sc(C)c(C)c3c(=O)n2C)CC1 |  |  | 27 | 8.52 | 9 | 
23 | Cc1sc2nc(SCCCN3CCN(c4ccccc4Cl)CC3)[nH]c(=O)c2c1C |  |  |  | 6.34 |  | 
24 | Oc1nc(SCCCN2CCN(c3ncccn3)CC2)nc2sc3c(c12)CCCC3 |  |  | 1814 | 6.30 | 3.5 | 
25 | Oc1nc(SCCCN2CCN(c3cccc4ccccc34)CC2)nc2sc3c(c12)CCCC3 |  |  | 445 |  | 1 | 
26 | Cc1sc2nc(SCCCN3CCN(c4cccc5ccccc45)CC3)[nH]c(=O)c2c1C |  |  |  | 6.45 |  | 
27 | COc1ccccc1N1CCN(CCCn2c(SC)nc3sc4c(c3c2=O)CCCC4)CC1 |  |  | 95 | 6.29 | 0.2 | 
28 | Oc1nc(SCCCN2CCN(c3ccccc3Cl)CC2)nc2sc3c(c12)CCCC3 |  |  | 168 |  | 0.2 | 
29 | Cc1sc2nc(SCCCN3CCN(c4ncccn4)CC3)n(C)c(=O)c2c1C |  |  | 2030 | 7.19 | 31 | 
30 | Cc1sc2nc(SCCCN3CCN(c4ccccc4Cl)CC3)nc(O)c2c1C |  |  | 161 |  | 0.35 | 
31 | Cc1ccc(N(CC2=NCCN2)c2cccc(O)c2)cc1 | < 50 |  |  |  |  | 
32 | COc1ccccc1N1CCN(CCCSc2nc(O)c3cc(-c4ccccc4)sc3n2)CC1 |  |  | 224 | 6.41 | 0.6 | 
33 | COc1ccccc1N1CCN(CCCSc2nc3sccc3c(=O)n2N)CC1 |  |  | 2.9 | 8.92 | 2 | 
34 | COc1ccccc1N1CCN(CCCSc2nc(O)c3c(n2)sc2ccccc23)CC1 |  |  | 91 | 7.34 | 2 | 
35 | O=c1[nH]c(SCCCN2CCN(c3cccc4ccccc34)CC2)nc2sc(-c3ccccc3)cc12 |  |  |  | 5.70 |  | 
36 | COc1ccccc1N1CCN(CCCSc2nc(O)c3c(C)c(C)sc3n2)CC1 |  |  | 40 | 7.62 | 2 | 
37 | COc1ccccc1N1CCN(CCCSc2nc3ccccc3c(=O)n2N)CC1 |  |  | 4 | 9.30 | 8 | 
